Calls of active or inactive are those of the source. No cut-off for these calls is given here.
What was measured:
[1] = test system: K562; assay: Growth inhibition of human K562 cells after 72 hrs by Calcein AM dye based fluorescence assay; format: functional; details: K562, 72 h
In short: (§1)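 Cells in DMEM with 10% FBS at 37 °C, 5% CO2, treated in triplicate with six doses for 72 h. Calcein AM was added for 1 h and live-cell fluorescence read at 485/538 nm. GI50 was taken from dose-response curves.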

[2] = test system: MCF7; assay: Growth inhibition of human MCF7 cells after 72 hrs by Calcein AM dye based fluorescence assay; format: functional; details: MCF7, 72 h; in short: as §1
[3] = test system: K562; assay: Cell cycle arrest in human K562 cells assessed as accumulation at G1 phase at 10 uM after 24 hrs by propidium iodide staining-based flow cytometric analysis (reference value: 34.6%); format: functional
[4] = test system: K562; assay: Cell cycle arrest in human K562 cells assessed as accumulation at S phase at 10 uM after 24 hrs by propidium iodide staining-based flow cytometric analysis (reference value: 50.3%); format: functional
[5] = test system: K562; assay: Cell cycle arrest in human K562 cells assessed as accumulation at G2/M phase at 10 uM after 24 hrs by propidium iodide staining-based flow cytometric analysis (reference value: 15%); format: functional
[6] = test system: MCF7; assay: Cell cycle arrest in human MCF7 cells assessed as accumulation at sub G1 phase at 10 uM after 24 hrs by propidium iodide staining-based flow cytometric analysis (reference value: 7.1%); format: functional
In short: (§2)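 MCF-7 cells in DMEM with 10% FBS and penicillin/streptomycin at 37 °C, 5% CO2. Asynchronous cells were treated 24 h, PBS-washed, trypsinized and quenched with 0.1% trypsin inhibitor. Staining used 5× citrate/IGEPAL/spermine/Tris buffer (pH 7.6) with 50 μg/mL propidium iodide. DNA content was read by 488 nm flow cytometry and cell-cycle phases modelled.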

[7] = test system: MCF7; assay: Cell cycle arrest in human MCF7 cells assessed as accumulation at G1 phase at 10 uM after 24 hrs by propidium iodide staining-based flow cytometric analysis (reference value: 60.7%); format: functional; in short: as §2
[8] = test system: MCF7; assay: Cell cycle arrest in human MCF7 cells assessed as accumulation at S phase at 10 uM after 24 hrs by propidium iodide staining-based flow cytometric analysis (reference value: 34.1%); format: functional; in short: as §2
[9] = test system: MCF7; assay: Cell cycle arrest in human MCF7 cells assessed as accumulation at G2/M phase at 10 uM after 24 hrs by propidium iodide staining-based flow cytometric analysis (reference value: 5.3%); format: functional; in short: as §2
[10] = test system: K562; assay: Cell cycle arrest in human K562 cells assessed as accumulation at G2/M phase after 24 hrs by propidium iodide staining-based flow cytometric analysis; format: functional
[11] = test system: K562; assay: Induction of apoptosis in human K562 cells assessed as activation of caspase 3/7 using Ac-DEVD-AMC as substrate after 24 hrs by fluorescence assay; format: functional, cell-based
In short: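 K562 cells were cultured overnight and treated with increasing concentrations for 24 h. Lysis buffer (3×; HEPES pH 7.4, NaCl, KCl, MgCl2, EGTA, NP40, CHAPS, sucrose, DTT, PMSF) containing 150 μM Ac-DEVD-AMC was added for 2 h. Fluorescence was read at 346/442 nm and normalized to untreated control.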

[12] = target: Death-associated protein kinase 3 (Homo sapiens) (UniProt O43293); assay: Inhibition of DAPK3 (unknown origin)
Sequence of Death-associated protein kinase 3 (Homo sapiens) (O43293 whole entry, looked up): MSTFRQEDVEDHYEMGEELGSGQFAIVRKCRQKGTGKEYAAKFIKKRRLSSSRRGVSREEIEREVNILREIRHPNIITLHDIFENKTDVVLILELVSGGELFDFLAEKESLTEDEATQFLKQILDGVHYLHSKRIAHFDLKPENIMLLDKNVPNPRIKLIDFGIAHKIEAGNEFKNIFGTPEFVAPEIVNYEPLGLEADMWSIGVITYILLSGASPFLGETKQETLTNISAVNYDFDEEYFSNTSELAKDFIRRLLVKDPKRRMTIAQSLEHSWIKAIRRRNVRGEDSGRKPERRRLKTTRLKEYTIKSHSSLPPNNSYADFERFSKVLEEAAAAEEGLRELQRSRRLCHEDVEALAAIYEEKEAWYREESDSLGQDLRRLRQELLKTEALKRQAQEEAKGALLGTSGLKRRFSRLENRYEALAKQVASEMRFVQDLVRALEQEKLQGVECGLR

[13] = target: T1, Serine/threonine-protein kinase Chk1 (Homo sapiens) (UniProt O14757); assay: Inhibition of CHK1 (unknown origin)
T1 sequence (whole entry): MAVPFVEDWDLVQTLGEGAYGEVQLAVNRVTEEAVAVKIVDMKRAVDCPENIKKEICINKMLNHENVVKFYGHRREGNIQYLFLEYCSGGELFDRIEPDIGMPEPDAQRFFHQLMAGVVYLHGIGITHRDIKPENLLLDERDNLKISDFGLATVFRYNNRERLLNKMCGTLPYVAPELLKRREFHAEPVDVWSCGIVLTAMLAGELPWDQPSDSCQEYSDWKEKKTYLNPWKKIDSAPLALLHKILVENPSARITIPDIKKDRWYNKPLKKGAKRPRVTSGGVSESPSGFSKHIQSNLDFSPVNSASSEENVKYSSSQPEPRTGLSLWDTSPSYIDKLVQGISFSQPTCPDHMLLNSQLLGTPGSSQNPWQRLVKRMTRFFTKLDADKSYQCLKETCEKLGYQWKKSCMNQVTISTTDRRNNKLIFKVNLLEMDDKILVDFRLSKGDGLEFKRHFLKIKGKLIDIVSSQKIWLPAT

[14] = target: Serine/threonine-protein kinase NIM1 (Homo sapiens) (UniProt Q8IY84); assay: Inhibition of NIM1 (unknown origin)
Sequence of Serine/threonine-protein kinase NIM1 (Homo sapiens) (Q8IY84 whole entry): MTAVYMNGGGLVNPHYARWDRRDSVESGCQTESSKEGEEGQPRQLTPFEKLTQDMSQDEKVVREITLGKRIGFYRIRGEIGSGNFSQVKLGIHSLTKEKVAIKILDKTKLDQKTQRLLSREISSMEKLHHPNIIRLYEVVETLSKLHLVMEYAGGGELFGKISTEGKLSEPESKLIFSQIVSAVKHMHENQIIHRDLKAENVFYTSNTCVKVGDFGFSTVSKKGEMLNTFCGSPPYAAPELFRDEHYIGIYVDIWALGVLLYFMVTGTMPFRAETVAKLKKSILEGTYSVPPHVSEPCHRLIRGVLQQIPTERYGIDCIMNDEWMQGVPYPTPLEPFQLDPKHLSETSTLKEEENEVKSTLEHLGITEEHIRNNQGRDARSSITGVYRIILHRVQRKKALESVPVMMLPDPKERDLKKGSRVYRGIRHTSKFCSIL

[15] = target: Serine/threonine-protein kinase 38 (Homo sapiens) (UniProt Q15208); assay: Inhibition of NDR1 (unknown origin)
Sequence of Serine/threonine-protein kinase 38 (Homo sapiens) (Q15208 2-465 limits assumed): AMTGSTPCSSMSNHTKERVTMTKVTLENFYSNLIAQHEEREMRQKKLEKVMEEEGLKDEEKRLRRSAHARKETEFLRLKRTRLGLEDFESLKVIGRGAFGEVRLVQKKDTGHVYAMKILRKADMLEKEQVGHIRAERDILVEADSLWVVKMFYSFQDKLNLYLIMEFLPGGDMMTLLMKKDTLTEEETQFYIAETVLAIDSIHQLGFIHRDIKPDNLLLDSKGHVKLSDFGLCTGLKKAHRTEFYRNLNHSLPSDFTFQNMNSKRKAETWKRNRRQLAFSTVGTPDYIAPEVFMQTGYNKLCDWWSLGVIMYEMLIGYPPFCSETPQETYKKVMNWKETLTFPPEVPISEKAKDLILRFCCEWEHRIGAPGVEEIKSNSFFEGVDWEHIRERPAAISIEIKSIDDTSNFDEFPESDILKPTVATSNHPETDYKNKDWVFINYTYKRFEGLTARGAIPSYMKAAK

[16] = target: Serine/threonine-protein kinase Nek4 (Homo sapiens) (UniProt P51957); assay: Inhibition of NEK4 (unknown origin)
Sequence of Serine/threonine-protein kinase Nek4 (Homo sapiens) (P51957 whole entry, looked up): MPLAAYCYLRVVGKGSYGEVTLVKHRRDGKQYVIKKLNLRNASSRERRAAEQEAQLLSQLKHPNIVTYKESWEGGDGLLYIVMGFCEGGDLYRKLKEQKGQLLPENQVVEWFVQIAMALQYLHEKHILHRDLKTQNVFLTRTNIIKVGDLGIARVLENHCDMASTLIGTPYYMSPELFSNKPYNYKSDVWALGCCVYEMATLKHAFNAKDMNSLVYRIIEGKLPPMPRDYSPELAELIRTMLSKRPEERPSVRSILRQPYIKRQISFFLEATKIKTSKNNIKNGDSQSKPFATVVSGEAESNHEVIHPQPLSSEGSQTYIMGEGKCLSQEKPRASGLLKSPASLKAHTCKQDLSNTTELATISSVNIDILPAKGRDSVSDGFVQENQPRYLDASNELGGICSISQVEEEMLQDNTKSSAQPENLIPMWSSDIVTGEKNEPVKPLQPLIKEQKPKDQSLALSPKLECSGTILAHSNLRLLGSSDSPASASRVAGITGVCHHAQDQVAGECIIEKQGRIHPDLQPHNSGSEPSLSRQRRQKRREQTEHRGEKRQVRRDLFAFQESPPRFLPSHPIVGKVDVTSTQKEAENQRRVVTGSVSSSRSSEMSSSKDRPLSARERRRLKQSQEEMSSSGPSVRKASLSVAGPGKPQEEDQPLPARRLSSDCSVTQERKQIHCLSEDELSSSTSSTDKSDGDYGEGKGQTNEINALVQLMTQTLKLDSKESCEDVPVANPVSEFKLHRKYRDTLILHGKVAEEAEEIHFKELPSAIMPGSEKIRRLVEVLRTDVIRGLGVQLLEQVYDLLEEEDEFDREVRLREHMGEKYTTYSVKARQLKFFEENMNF

[17] = target: Serine/threonine-protein kinase pim-2 (Homo sapiens) (UniProt Q9P1W9); assay: Inhibition of PIM2 (unknown origin)
Sequence of Serine/threonine-protein kinase pim-2 (Homo sapiens) (Q9P1W9 whole entry, looked up): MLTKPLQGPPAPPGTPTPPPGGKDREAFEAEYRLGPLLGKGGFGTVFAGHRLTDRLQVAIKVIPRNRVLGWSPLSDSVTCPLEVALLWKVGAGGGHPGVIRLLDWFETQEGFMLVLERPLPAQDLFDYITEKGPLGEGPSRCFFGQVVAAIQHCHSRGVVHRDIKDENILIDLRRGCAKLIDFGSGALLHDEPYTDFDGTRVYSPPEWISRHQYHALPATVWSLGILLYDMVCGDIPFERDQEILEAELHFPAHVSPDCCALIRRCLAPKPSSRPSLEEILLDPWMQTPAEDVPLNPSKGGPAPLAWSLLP

[18] = target: Serine/threonine-protein kinase PLK2 (Homo sapiens) (UniProt Q9NYY3); assay: Inhibition of PLK2 (unknown origin)
Sequence of Serine/threonine-protein kinase PLK2 (Homo sapiens) (Q9NYY3 whole entry, looked up): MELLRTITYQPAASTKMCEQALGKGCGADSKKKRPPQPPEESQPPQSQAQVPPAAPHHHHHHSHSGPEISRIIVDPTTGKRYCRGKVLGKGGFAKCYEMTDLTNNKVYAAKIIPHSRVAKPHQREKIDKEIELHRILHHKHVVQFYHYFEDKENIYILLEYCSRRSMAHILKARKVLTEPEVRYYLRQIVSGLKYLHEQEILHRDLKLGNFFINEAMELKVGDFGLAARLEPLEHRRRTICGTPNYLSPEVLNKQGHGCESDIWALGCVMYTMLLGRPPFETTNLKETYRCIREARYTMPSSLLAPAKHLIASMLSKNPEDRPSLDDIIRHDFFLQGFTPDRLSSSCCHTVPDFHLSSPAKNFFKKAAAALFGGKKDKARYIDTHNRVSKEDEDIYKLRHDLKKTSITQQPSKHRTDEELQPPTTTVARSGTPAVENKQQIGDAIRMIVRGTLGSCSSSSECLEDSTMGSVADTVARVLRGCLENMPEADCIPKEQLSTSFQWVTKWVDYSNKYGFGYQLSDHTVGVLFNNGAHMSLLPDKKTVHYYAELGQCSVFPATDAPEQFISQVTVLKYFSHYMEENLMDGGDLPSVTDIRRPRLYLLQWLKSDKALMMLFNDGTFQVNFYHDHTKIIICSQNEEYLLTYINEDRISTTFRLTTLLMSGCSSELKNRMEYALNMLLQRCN

[19] = target: Wee1-like protein kinase (Homo sapiens) (UniProt P30291); assay: Inhibition of WEE1 (unknown origin)
Sequence of Wee1-like protein kinase (Homo sapiens) (P30291 whole entry, looked up): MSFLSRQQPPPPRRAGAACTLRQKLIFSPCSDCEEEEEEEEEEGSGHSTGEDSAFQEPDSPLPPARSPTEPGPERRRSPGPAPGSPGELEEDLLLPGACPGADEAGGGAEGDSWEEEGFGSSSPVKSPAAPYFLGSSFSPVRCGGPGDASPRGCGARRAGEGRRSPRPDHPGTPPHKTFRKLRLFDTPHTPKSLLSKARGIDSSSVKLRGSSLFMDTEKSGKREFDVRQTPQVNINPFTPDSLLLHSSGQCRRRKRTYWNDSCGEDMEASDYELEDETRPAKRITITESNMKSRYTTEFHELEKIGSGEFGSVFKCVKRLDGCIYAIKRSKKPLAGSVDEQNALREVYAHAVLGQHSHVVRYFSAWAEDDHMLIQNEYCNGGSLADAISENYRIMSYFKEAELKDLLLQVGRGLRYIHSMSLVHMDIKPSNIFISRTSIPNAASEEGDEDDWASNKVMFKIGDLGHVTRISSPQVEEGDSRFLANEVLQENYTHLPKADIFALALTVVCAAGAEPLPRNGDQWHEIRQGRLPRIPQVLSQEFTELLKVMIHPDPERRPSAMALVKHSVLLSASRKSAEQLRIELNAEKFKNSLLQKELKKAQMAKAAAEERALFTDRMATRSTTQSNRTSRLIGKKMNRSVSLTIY

[20] = test system: K562; assay: Induction of apoptosis in human K562 cells assessed as increase in PARP1 cleavage after 24 hrs by Immunoblotting; format: functional, cell-based
In short: (§3)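 Cells treated 24 h with a range of doses, with 1 μM doxorubicin as control. Cells were harvested into Laemmli buffer, run on SDS-PAGE and blotted to nitrocellulose. Membranes were probed overnight with primary antibodies (PARP, Ser139-phospho-H2AX, Bcl-2, β-actin loading control), then peroxidase secondaries, with ECL detection on a CCD imager.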

[21] = test system: MCF7; assay: Induction of apoptosis in human MCF7 cells assessed as increase in PARP1 cleavage after 24 hrs by Immunoblotting; format: functional, cell-based; in short: as §3
[22] = test system: K562; assay: Induction of apoptosis in human K562 cells assessed as increase in gammaH2AX level at 1.25 to 20 uM after 24 hrs by immunoblotting; format: functional, cell-based; in short: as §3
[23] = test system: MCF7; assay: Induction of apoptosis in human MCF7 cells assessed as increase in gammaH2AX level at 1.25 to 20 uM after 24 hrs by immunoblotting; format: functional, cell-based; in short: as §3
[24] = test system: MCF7; assay: Induction of apoptosis in human MCF7 cells assessed as increase in phosphorylated Bcl2 level at 1.25 to 20 uM after 24 hrs by immunoblotting; format: functional, cell-based; in short: as §3
[25] = target: Serine/threonine-protein kinase Nek6 (Homo sapiens) (UniProt Q9HC98); assay: Inhibition of NEK6 (unknown origin)
Sequence of Serine/threonine-protein kinase Nek6 (Homo sapiens) (Q9HC98 whole entry): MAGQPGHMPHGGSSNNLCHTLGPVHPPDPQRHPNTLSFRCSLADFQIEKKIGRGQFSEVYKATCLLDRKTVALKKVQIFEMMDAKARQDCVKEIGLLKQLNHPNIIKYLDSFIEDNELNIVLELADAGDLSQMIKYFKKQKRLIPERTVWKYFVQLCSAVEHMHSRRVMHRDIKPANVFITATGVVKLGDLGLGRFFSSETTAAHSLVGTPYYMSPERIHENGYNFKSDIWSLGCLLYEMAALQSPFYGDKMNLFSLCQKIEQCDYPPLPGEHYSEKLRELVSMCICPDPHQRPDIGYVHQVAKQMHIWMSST

[26] = target: Serine/threonine-protein kinase PLK3 (Homo sapiens) (UniProt Q9H4B4); assay: Inhibition of PLK3 (unknown origin)
Sequence of Serine/threonine-protein kinase PLK3 (Homo sapiens) (Q9H4B4 whole entry, looked up): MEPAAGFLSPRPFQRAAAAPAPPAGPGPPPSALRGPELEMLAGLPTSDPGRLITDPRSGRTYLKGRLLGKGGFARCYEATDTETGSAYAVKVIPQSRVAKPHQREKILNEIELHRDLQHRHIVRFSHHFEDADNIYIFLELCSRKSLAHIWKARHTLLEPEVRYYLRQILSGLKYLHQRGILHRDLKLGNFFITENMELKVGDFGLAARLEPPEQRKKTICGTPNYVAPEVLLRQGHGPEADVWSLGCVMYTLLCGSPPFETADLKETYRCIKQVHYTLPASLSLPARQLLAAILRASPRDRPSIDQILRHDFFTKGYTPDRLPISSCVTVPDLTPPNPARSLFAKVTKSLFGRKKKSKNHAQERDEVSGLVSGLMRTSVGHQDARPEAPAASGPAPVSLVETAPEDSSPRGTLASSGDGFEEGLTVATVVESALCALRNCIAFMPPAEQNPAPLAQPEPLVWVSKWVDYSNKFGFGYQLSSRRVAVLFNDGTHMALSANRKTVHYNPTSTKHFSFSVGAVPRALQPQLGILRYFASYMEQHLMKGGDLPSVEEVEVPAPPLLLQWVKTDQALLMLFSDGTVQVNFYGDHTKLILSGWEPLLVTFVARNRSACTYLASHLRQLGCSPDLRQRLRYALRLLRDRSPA

GI50 [1]: 2.1 µM
GI50 [2]: 11.8 µM
inhibition [13]: inactive
inhibition [14]: inactive
inhibition [15]: inactive
inhibition [16]: inactive
inhibition [17]: inactive
inhibition [18]: inactive
inhibition [19]: inactive
inhibition [25]: inactive
inhibition [26]: inactive
SMILES: CCCCCc1cc2nn(-c3ccccc3)cc2cn1
Activity [3]: 14.8%
Activity [4]: 3.3%
Activity [5]: 82%
Activity [6]: 50.3%
Activity [7]: 18.1%
Activity [8]: 26.3%
Activity [9]: 55.6%
Activity [10]: Dose-dependent effect
Activity [11]: Dose-dependent effect
inhibition [12]: inactive
Activity [20]: Dose-dependent effect
Activity [21]: Dose-dependent effect
Activity [22]: Active
Activity [23]: Active
Activity [24]: Active

Source: ChEMBL document CHEMBL4229372, “Synthesis and anti-mitotic activity of 2,4- or 2,6-disubstituted- and 2,4,6-trisubstituted-2H-pyrazolo[4,3-c]pyridines” (2018)
